Results from ChEMBL document CHEMBL4689842, “EUbOPEN Chemogenomics Library wave 1” (2021).

Key:
[1] = test system: HEK-293T; experiment: Incucyte cell viability with HEK293T; type: toxicity, cell-based; settings: human, 10 µM, compound concentration 10 uM; further: filed as whole numbers so only -1 and 0 and 1 occur
[2] = test system: U2OS; experiment: Multiplex assay against U2OS; type: toxicity, cell-based; settings: human
Outline: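 Phenotypes for tubulin, mitochondrial mass and membrane permeability are expressed as per cents of healthy-nucleus cells. Cells were stained live at seeding with Hoechst33342, BioTracker Green Microtubule Cytoskeleton Dye, MitoTracker Red and Annexin V Alexa Fluor 680, then imaged after compound addition on a CQ1 microscope at 37°C and 5% CO2. Machine-learning gating in CellPathfinder separated Hoechst high-intensity objects from normal cells, divided normal cells by nuclear state (healthy, pyknosed, fragmented) and divided pyknosed cells into mitotic or apoptotic.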

[3] = 12 h, 1 µM, compound concentration 1 uM, replicate 1
[4] = 12 h, 1 µM, compound concentration 1 uM, replicate 2
[5] = 12 h, 10 µM, compound concentration 10 uM, replicate 1
[6] = 12 h, 10 µM, compound concentration 10 uM, replicate 2
[7] = 24 h, 1 µM, compound concentration 1 uM, replicate 1
[8] = 24 h, 1 µM, compound concentration 1 uM, replicate 2
[9] = 24 h, 10 µM, compound concentration 10 uM, replicate 1
[10] = 24 h, 10 µM, compound concentration 10 uM, replicate 2
[11] = 48 h, 1 µM, compound concentration 1 uM, replicate 1
[12] = 48 h, 1 µM, compound concentration 1 uM, replicate 2
[13] = 48 h, 10 µM, compound concentration 10 uM, replicate 1
[14] = 48 h, 10 µM, compound concentration 10 uM, replicate 2

In the case of CC(Cc1ccc(O)c(O)c1)C(C)Cc1ccc(O)c(O)c1 (centres undefined) [NORDIHYDROGUAIARETIC ACID], the “Growth Rate” value ([1]; 0 h, replicate number 1, timepoint 0 hours) is reported as 1, the “Growth Rate” value ([1]; 0 h, replicate number 2, timepoint 0 hours) is reported as 0 and the “Growth Rate” value ([1]; 6 h, replicate number 1, timepoint 6 hours) is reported as 0. The “Growth Rate” value ([1]; 12 h, replicate number 1, timepoint 12 hours) was 0, the “Growth Rate” value ([1]; 18 h, replicate number 1, timepoint 18 hours) was 0 and the “Growth Rate” value ([1]; 24 h, replicate number 1, timepoint 24 hours) was 0. The “Population Apoptotic (%)” value [2, 3] was 64%, the “Population Fragmented Nuclei (%)” value [2, 3] was 11% and the “Population Healthy Nuclei (%)” value [2, 3] was 75%. The “Population Hoechst High Intensity Objects (%)” value [2, 3] was 8%, the “Population Membrane Permeable-Phenotype (%)” value [2, 3] was 3% and the “Population Mitochondria Different-Phenotype (%)” value [2, 3] was 8%. For the same compound, the “Population Mitotic Cells (%)” value [2, 3] was 35%, the “Population Normal (%)” value [2, 3] was 91% and the “Population Pyknosed Nuclei (%)” value [2, 3] was 12%. For the same compound, the “Population Tubulin-Different-Phenotype (%)” value [2, 3] was 10%, the “Population Apoptotic (%)” value [2, 4] was 0% and the “Population Fragmented Nuclei (%)” value [2, 4] was 3%. For the same compound, the “Population Healthy Nuclei (%)” value [2, 4] was 93%, the “Population Hoechst High Intensity Objects (%)” value [2, 4] was 15% and the “Population Membrane Permeable-Phenotype (%)” value [2, 4] was 0%. The “Population Mitochondria Different-Phenotype (%)” value [2, 4] was 1%, the “Population Mitotic Cells (%)” value [2, 4] was 100% and the “Population Normal (%)” value [2, 4] was 84%. The “Population Pyknosed Nuclei (%)” value [2, 4] was 3%, the “Population Tubulin-Different-Phenotype (%)” value [2, 4] was 25% and the “Population Apoptotic (%)” value [2, 5] was 35%. For the same compound, the “Population Fragmented Nuclei (%)” value [2, 5] was 19%, the “Population Healthy Nuclei (%)” value [2, 5] was 64% and the “Population Hoechst High Intensity Objects (%)” value [2, 5] was 14%. The “Population Membrane Permeable-Phenotype (%)” value [2, 5] was 7%, the “Population Mitochondria Different-Phenotype (%)” value [2, 5] was 12% and the “Population Mitotic Cells (%)” value [2, 5] was 64%. For the same compound, the “Population Normal (%)” value [2, 5] was 85%, the “Population Pyknosed Nuclei (%)” value [2, 5] was 16% and the “Population Tubulin-Different-Phenotype (%)” value [2, 5] was 30%. The “Population Apoptotic (%)” value [2, 6] was 0%, the “Population Fragmented Nuclei (%)” value [2, 6] was 2% and the “Population Healthy Nuclei (%)” value [2, 6] was 91%. The “Population Hoechst High Intensity Objects (%)” value [2, 6] was 6%, the “Population Membrane Permeable-Phenotype (%)” value [2, 6] was 2% and the “Population Mitochondria Different-Phenotype (%)” value [2, 6] was 10%. For the same compound, the “Population Mitotic Cells (%)” value [2, 6] was 100%, the “Population Normal (%)” value [2, 6] was 93% and the “Population Pyknosed Nuclei (%)” value [2, 6] was 5%. The “Population Tubulin-Different-Phenotype (%)” value [2, 6] was 38%, the “Population Apoptotic (%)” value [2, 7] was 45% and the “Population Fragmented Nuclei (%)” value [2, 7] was 12%. For the same compound, the “Population Healthy Nuclei (%)” value [2, 7] was 78%, the “Population Hoechst High Intensity Objects (%)” value [2, 7] was 7% and the “Population Membrane Permeable-Phenotype (%)” value [2, 7] was 4%. The “Population Mitochondria Different-Phenotype (%)” value [2, 7] was 7%, the “Population Mitotic Cells (%)” value [2, 7] was 54% and the “Population Normal (%)” value [2, 7] was 92%. For the same compound, the “Population Pyknosed Nuclei (%)” value [2, 7] was 8%, the “Population Tubulin-Different-Phenotype (%)” value [2, 7] was 11% and the “Population Apoptotic (%)” value [2, 8] was 0%. For the same compound, the “Population Fragmented Nuclei (%)” value [2, 8] was 2%, the “Population Healthy Nuclei (%)” value [2, 8] was 94% and the “Population Membrane Permeable-Phenotype (%)” value [2, 8] was 0%. For the same compound, the “Population Mitochondria Different-Phenotype (%)” value [2, 8] was 8%, the “Population Mitotic Cells (%)” value [2, 8] was 100% and the “Population Pyknosed Nuclei (%)” value [2, 8] was 2%. The “Population Tubulin-Different-Phenotype (%)” value [2, 8] was 23%, the “Population Apoptotic (%)” value [2, 9] was 61% and the “Population Fragmented Nuclei (%)” value [2, 9] was 18%. The “Population Healthy Nuclei (%)” value [2, 9] was 68%, the “Population Hoechst High Intensity Objects (%)” value [2, 9] was 14% and the “Population Membrane Permeable-Phenotype (%)” value [2, 9] was 10%. The “Population Mitochondria Different-Phenotype (%)” value [2, 9] was 15%, the “Population Mitotic Cells (%)” value [2, 9] was 38% and the “Population Normal (%)” value [2, 9] was 85%. For the same compound, the “Population Pyknosed Nuclei (%)” value [2, 9] was 12%, the “Population Tubulin-Different-Phenotype (%)” value [2, 9] was 59% and the “Population Apoptotic (%)” value [2, 10] was 16%. For the same compound, the “Population Fragmented Nuclei (%)” value [2, 10] was 2%, the “Population Healthy Nuclei (%)” value [2, 10] was 90% and the “Population Hoechst High Intensity Objects (%)” value [2, 10] was 5%. For the same compound, the “Population Membrane Permeable-Phenotype (%)” value [2, 10] was 1%, the “Population Mitochondria Different-Phenotype (%)” value [2, 10] was 9% and the “Population Mitotic Cells (%)” value [2, 10] was 83%. The “Population Normal (%)” value [2, 10] was 94%, the “Population Pyknosed Nuclei (%)” value [2, 10] was 7% and the “Population Tubulin-Different-Phenotype (%)” value [2, 10] was 61%. The “Population Apoptotic (%)” value [2, 11] was 43%, the “Population Fragmented Nuclei (%)” value [2, 11] was 9% and the “Population Healthy Nuclei (%)” value [2, 11] was 81%. The “Population Hoechst High Intensity Objects (%)” value [2, 11] was 2%, the “Population Membrane Permeable-Phenotype (%)” value [2, 11] was 2% and the “Population Mitochondria Different-Phenotype (%)” value [2, 11] was 18%. For the same compound, the “Population Mitotic Cells (%)” value [2, 11] was 56%, the “Population Normal (%)” value [2, 11] was 97% and the “Population Pyknosed Nuclei (%)” value [2, 11] was 8%. The “Population Tubulin-Different-Phenotype (%)” value [2, 11] was 14%, the “Population Apoptotic (%)” value [2, 12] was 20% and the “Population Fragmented Nuclei (%)” value [2, 12] was 8%. The “Population Healthy Nuclei (%)” value [2, 12] was 86%, the “Population Hoechst High Intensity Objects (%)” value [2, 12] was 6% and the “Population Membrane Permeable-Phenotype (%)” value [2, 12] was 4%. For the same compound, the “Population Mitochondria Different-Phenotype (%)” value [2, 12] was 9%, the “Population Mitotic Cells (%)” value [2, 12] was 80% and the “Population Normal (%)” value [2, 12] was 93%. For the same compound, the “Population Pyknosed Nuclei (%)” value [2, 12] was 5%, the “Population Tubulin-Different-Phenotype (%)” value [2, 12] was 30% and the “Population Apoptotic (%)” value [2, 13] was 72%. For the same compound, the “Population Fragmented Nuclei (%)” value [2, 13] was 15%, the “Population Healthy Nuclei (%)” value [2, 13] was 74% and the “Population Hoechst High Intensity Objects (%)” value [2, 13] was 9%. The “Population Membrane Permeable-Phenotype (%)” value [2, 13] was 6%, the “Population Mitochondria Different-Phenotype (%)” value [2, 13] was 18% and the “Population Mitotic Cells (%)” value [2, 13] was 27%. For the same compound, the “Population Normal (%)” value [2, 13] was 90%, the “Population Pyknosed Nuclei (%)” value [2, 13] was 9% and the “Population Tubulin-Different-Phenotype (%)” value [2, 13] was 76%. For the same compound, the “Population Apoptotic (%)” value [2, 14] was 66%, the “Population Fragmented Nuclei (%)” value [2, 14] was 1% and the “Population Healthy Nuclei (%)” value [2, 14] was 92%. For the same compound, the “Population Hoechst High Intensity Objects (%)” value [2, 14] was 6%, the “Population Membrane Permeable-Phenotype (%)” value [2, 14] was 4% and the “Population Mitochondria Different-Phenotype (%)” value [2, 14] was 16%. The “Population Mitotic Cells (%)” value [2, 14] was 33%, the “Population Normal (%)” value [2, 14] was 93% and the “Population Pyknosed Nuclei (%)” value [2, 14] was 6%. The “Population Tubulin-Different-Phenotype (%)” value [2, 14] was 77%.
